# NOD2-RIPK2 inh – blocks binding of human NOD2 to RIPK2 | O43353 | CHO BLA complementation NOD2-RIPK2, CCF4 ratio | inhibition, % at 4.98 µM | 360,000 compounds, 0.38% hits; in the data active means inhibition above about 21%;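 further: 0% = vehicle only and 100% = reference blocker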
# bCat nuc transl – beta-catenin nuclear translocation modulation; HeLa beta-catenin nuclear translocation, immunofluorescence imaging; nuclear translocation activity, % at 5 µM; 190,000 compounds, 0.3% hits; AID 1665;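 active means nuclear translocation activity above 50% at 5 µM, with a well cell count of 50 or more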;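 further: per-cell ratio of nuclear to cytoplasmic median beta-catenin stain intensity; plate controls were DMSO negative control for no effect and GSK-3 inhibitor IX positive control for full effect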
#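 test system = HeLa cells, endogenous beta-catenin | dosing = single 5 µM dose plus 0.02–20 µM confirmation series | times = compound treatment 24 h, 37°C, 5% CO2 | technique = beta-catenin immunofluorescence imaging with DAPI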
# TLR9-MyD88 block – blocks human TLR9 binding to MyD88 | Q9NR96+Q99836 | CHO BLA complementation TLR9-MyD88, CCF4 FRET ratio | inhibition, % at 4.98 µM | 340,000 compounds, 0.21% hits;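 active means inhibition above the mean over all tested compounds plus 3 SD, cut at about 21% in these data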;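 further: 0% = DMSO only wells and 100% = clavulanate BLA inhibitor control wells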
# Hsp70 act – transcriptional activators of Hsp70; activation, % at 10 µM; HeLa Hsp70 promoter luciferase reporter, luminescence; scaled: vehicle 0, proteasome-inhibitor control 100%; 200,000 compounds, 0.04% hits;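 active means activation above the mean across all tested compounds plus 3 SD, cutoff set per campaign, cut at about 5.5% in these data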;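 further: 100% = MG132 at 30 µM as the positive control and 0% = DMSO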
# MT stabilize HCS – stabilizes microtubules in HeLa cells; HeLa tubulin immunostaining HCS, 24 h; share of cells brighter than vehicle mean+2SD; % tubulin-high responders, % at 10 µM; 200,000 compounds, 0.83% hits;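 active means plate Z-score above 3 for both tubulin-high and condensed-nucleus cell shares, with cell loss under 80%, at 10 µM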;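 further: anti alpha tubulin signal scored within the nucleus-defined area of each cell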
# TLR4 MyD88 comp – TLR4-MyD88 interaction inhibition in cells; O00206+Q99836; HeLa CL3-4 TLR4/MyD88 BLA complementation, FRET ratio; inhibition, % at 8.4 µM; 200,000 compounds, 0.18% hits; AID 861; in the data active means inhibition above about 25%;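 further: 0% = vehicle and 100% = reference inhibitor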
# The depositor's hits bear a star; / = not tested or not shown. Sampled rows, rich in hits. Any-hit rate of the full collection: about 1%.
SMILES,NOD2-RIPK2 inh,bCat nuc transl,TLR9-MyD88 block,Hsp70 act,MT stabilize HCS,TLR4 MyD88 comp
COCCCNC(=O)c1cc(S(=O)(=O)N2CCC3(CC2)OCCO3)ccc1F,3,/,-8,/,/,/
CC1=C(C(=O)Nc2cccc(F)c2)C(c2ccsc2)C2=C(CC(C)(C)CC2=O)N1 (stereo unspecified),-2,76*,5,0,12*,13
COc1cccc(NC(=O)c2ccc3nc(C)c(N(C)Cc4ccc(NC(C)=O)cc4)n3c2)c1,-4,/,/,/,/,/
CSc1nc(Oc2ccc3ccccc3c2)c2sccc2n1,-2,86*,-16,0,41*,-7
O=C(Nc1ccccc1SC(=O)c1ccccc1)c1ccccc1,-8,/,-9,/,/,/
CCOc1ccc(/C(C)=N/NC(=O)C(OC)c2ccccc2)cc1 (stereo unspecified),-11,6,3,0,10*,-6
O=c1cc(Nc2ccc3c(c2)OCCO3)[nH]c(=O)n1C1CCCCC1,-5,0,-1,0,49*,-5
CCN(CC)S(=O)(=O)c1cccc(NC(=O)CNc2cccc(S(=O)(=O)N3CCOCC3)c2)c1,8,/,-4,/,/,/
CC1(c2nc3ccccc3[nH]2)CCC(=O)N1C1CC1 (stereo unspecified),0,/,/,/,/,/
CCc1ccc(S(=O)(=O)N2CCN(c3ncccn3)CC2)cc1,-7,/,-4,/,/,/
CCC(=O)NC1=C(Cl)C(=O)C(NC(=O)CC)=C(Cl)C1=O,23*,0,11,/,/,/
CNc1cc(C)nc(-n2nc(C)cc2C)n1,-12,0,-17,0,2,-7
COc1cc(C(=O)OCC(C)=O)ccc1OCc1c(C)noc1C,0,45,-3,0,31*,-9
Cc1c(Cc2ccccc2)sc(NC(=O)/C=C/c2cccc3ccccc23)c1C(N)=O,-6,1,-8,0,18*,-1
Nc1nc(-c2ccccc2)c(-c2ccccc2)n1N,-1,/,5,/,/,/
O=C(COC(=O)/C=C/c1ccccc1)Nc1ccc(Cl)cn1,6,/,-7,/,/,/
COC(=O)c1cc(Cl)c(NC(=O)/C=C/c2ccc(OC)cc2)cc1OC,8,8,-1,0,26*,-14
O=C1Cc2ccccc2C(=O)N1Nc1ccccc1,9,/,4,/,/,/
CCOc1ncccc1C(=O)NCc1ccc(OC)cc1,0,24,-5,0,36*,2
c1ccc(CCCNCCCn2cnc3c(OCc4ccccc4)ncnc32)cc1,2,/,1,/,/,/
O=S1(=O)C[C@H](N2CC[C@@H](O)C2)[C@@H](COCc2ccccc2)N1,2,/,/,/,/,/
NC(N)=NS(=O)(=O)c1ccc(NC(=S)NC(=O)Cc2ccc(Cl)cc2)cc1,6,/,5,/,/,/
CCn1c(=O)n(CC)c2cc(N3CCCC3)c(NC(=O)c3cccc(Cl)c3)cc21,1,/,-5,/,/,/
Cc1ccc(/C=N/NC(=O)CSc2nc3ccccc3c(=O)n2-c2ccccc2)s1,1,0,-9,0,9,-6
COc1cc(OC)c(C2=NOC(C(=O)NCc3cccs3)C2)cc1Cl (stereo unspecified),-8,24,1,0,19*,5
SMILES,NOD2-RIPK2 inh,bCat nuc transl,TLR9-MyD88 block,Hsp70 act,MT stabilize HCS,TLR4 MyD88 comp
COC(=O)c1ccc(C)c(NS(=O)(=O)c2ccc(OC)cc2)c1,-3,/,0,1,24*,10
OC(c1cc(F)cc(Cl)c1)c1ncc(-c2ccc(Cl)cc2)[nH]1 (stereo unspecified),-4,/,/,/,/,/
Cc1ccc(NC(=O)c2cc(N3CCOCC3)nc3ccccc23)cc1,3,-5,-10,0,24*,3
C#CCOCCOCCOCCNc1nc(N2CCN(C(=O)CCCCCCCCCCNC(=O)Cn3cc(C[C@@H](C)O)nn3)CC2)nc(N2CCN(C(=O)CCCCCCCCCCNC(=O)[C@H](CCCCN)n3cc(C[C@@H](C)CC)nn3)CC2)n1,24*,/,-2,/,/,/
O=C1CCCc2cc3c(cc21)CC1(C3)Cc2cc3c(cc2C1)C(=O)CCC3,-3,72*,-1,/,/,/
C/C(=N\NC(=S)Nc1ccc(F)cc1)c1ccc2c(c1)OCCO2,1,/,9,0,22*,21
COc1ccc2cc(-c3[nH]ncc3CN3CCCC3c3nonc3C)ccc2c1 (stereo unspecified),-2,2,-11,0,11*,13
OCCN1CCN(c2ncnc3c2ncn3[C@H]2CN(Cc3ccc(F)cc3)C[C@@H](CO)O2)CC1,0,/,/,/,/,/
Cc1ccc(C(=O)n2c3ccccc3c3ccccc32)cc1,7,96*,-3,0,44*,-10
CC1Cc2ccccc2N1C(=O)c1ccc2snnc2c1 (stereo unspecified),-7,-6,-2,0,4,2
O=C(CCc1nc2ccccc2c(=O)[nH]1)N1CCN(S(=O)(=O)c2ccc(F)cc2)CC1,-10,/,-5,/,/,/
C[C@H](CO)N1C[C@H](C)[C@@H](CN(C)S(=O)(=O)c2ccccc2C#N)OCc2cn(nn2)CCCC1=O,-2,/,-3,/,/,/
O=C1/C(=C/c2ccncc2)Cc2ccccc21,-20,/,-9,/,/,/
COc1cccc2c(SCC(=O)N/N=C/c3ccc(O)c(O)c3)cc(C)nc12,1,-5,/,0,10*,8
COc1ccc(NCC(=O)Nc2cccc(S(=O)(=O)N3CCCC3)c2)cc1Cl,-1,/,-10,/,/,/
COc1cc(C2Sc3ccccc3NC3=C2C(=O)OC3)cc(OC)c1OC (stereo unspecified),-8,1,0,0,40*,2
CCn1ncc(/C=N\NC(=O)c2csc3ccccc23)c1C,4,129*,5,0,48*,-5
CCOC(=O)c1[nH]c(C)c(C(=O)Nc2ccc(C)c(Cl)c2)c1C,4,0,4,0,4,8
COc1ccc(NC(=O)Cc2ccc(Cl)c(Cl)c2)cn1,-4,-1,2,0,2,-13
Cc1ccc(-c2csc3ncnc(Sc4nnc(CN5CCCCCC5=O)o4)c23)cc1,9,0,0,1,19*,4
COc1ccc(-c2c/c(=N\c3nc(-c4ccccc4)c(C)s3)c3ccccc3o2)cc1O,-2,165*,3,0,7,7
O=C(Cc1ccc(-n2cccc2)cc1)NCc1ccccc1Cl,0,63*,-3,0,25*,14
O=S(=O)(CCSc1nc2ccccc2s1)c1nc2ccccc2s1,10,3,-2,0,11*,4
Cc1cc(Nc2cccc(Cl)n2)n(-c2ccccc2)n1,-10,2,9,0,5,-1
CSc1cc(-c2ccccc2)n(Cc2ccccc2Cl)c(=O)c1C#N,5,/,-12,0,43*,-8
COc1cccc(C(=O)Nc2ncc3c(n2)CC(c2ccc(OC)cc2OC)CC3=O)c1 (stereo unspecified),5,73*,8,-1,67,-2
COc1ccccc1N1CCN(c2nc(C)nc3c2oc2ccccc23)CC1,6,81*,5,0,20*,16

# Source: PubChem BioAssay
